Assay results taken from ChEMBL document CHEMBL1926666, “Synthesis of novel 3-cyclohexylpropanoic acid-derived nitrogen heterocyclic compounds and their evaluation for tuberculostatic activity” (Bioorg Med Chem, 2012).
Converted amounts (≈) assume the structure as drawn.

Test system: Mycobacterium tuberculosis
Experiment: Antituberculosis activity against multidrug-resistant Mycobacterium tuberculosis isolate Spec. 192 by twofold serial dilution method
Assay type: functional
Summary of the method: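 Classical two-fold test-tube serial dilution in Youmans' modified Proskauer–Beck liquid medium with 10% bovine serum. Inocula from 14-day cultures. Compounds in ethylene glycol, 10 mg/mL stock, geometric dilutions in medium; 3.1, 6.2, 12.5, 25, 50 and 100 µg/mL evaluated. Incubation at 37 °C. MIC = lowest concentration inhibiting growth relative to a compound-free tube. INH, PZA and RMP served as reference drugs.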

How did the MIC turn out when `CNC(=S)NNC(=O)CCC1CCCCC1` was run?
The MIC was 100 µg/mL (≈ 411 µM).

How did the MIC turn out when `S=c1[nH]nc(CCC2CCCCC2)[nH]1` was run?
Its MIC is 50 µg/mL (≈ 237 µM).

For `CSC(=NNC(=O)CCC1CCCCC1)SC`, which MIC is on record?
Its MIC is 50 µg/mL (≈ 182 µM).

`NNC(=O)c1ccncc1` [ISONIAZID] was tested. Which MIC did it give?
Its MIC is 0.5 µg/mL (≈ 3.65 µM).

With `CC1(C)CNc2nnc(CCC3CCCCC3)n2C1` as the compound, how does the MIC read?
Its MIC is 100 µg/mL (≈ 381 µM).

For `CO[C@H]1/C=C/O[C@@]2(C)Oc3c(C)c(O)c4c(O)c(c(/C=N/N5CCN(C)CC5)c(O)c4c3C2=O)NC(=O)/C(C)=C\C=C\[C@H](C)[C@H](O)[C@@H](C)[C@@H](O)[C@@H](C)[C@H](OC(C)=O)[C@@H]1C` [RIFAMPIN], which MIC is on record?
The MIC was 1.2 µg/mL (≈ 1.46 µM).

For `c1ccc2c(c1)ccc1nc(CCC3CCCCC3)[nH]c12`, which MIC is on record?
Its MIC is 1.5 µg/mL (≈ 5.39 µM).

With `CSC(=S)NNC(=O)CCC1CCCCC1` as the compound, how does the MIC read?
The MIC was 50 µg/mL (≈ 192 µM).

How did the MIC turn out when `Cn1c(CCC2CCCCC2)n[nH]c1=S` was run?
The MIC was 100 µg/mL (≈ 444 µM).

For `O=[N+]([O-])c1cc(Cl)cc2[nH]c(CCC3CCCCC3)nc12`, which MIC is on record?
The MIC was 12.5 µg/mL (≈ 40.6 µM).

For `C=CCn1c(CCC2CCCCC2)n[nH]c1=S`, which MIC is on record?
The MIC was 50 µg/mL (≈ 199 µM).

Which MIC does the source give for `S=c1[nH]nc(CCC2CCCCC2)o1` here?
Its MIC is 25 µg/mL (≈ 118 µM).

How did the MIC turn out when `Brc1cnc2[nH]c(CCC3CCCCC3)nc2c1` was run?
The MIC was 6.2 µg/mL (≈ 20.1 µM).

How did the MIC turn out when `C=CCNC(=S)NNC(=O)CCC1CCCCC1` was run?
Its MIC is 100 µg/mL (≈ 371 µM).

How did the MIC turn out when `c1ccc2nc3cc4[nH]c(CCC5CCCCC5)nc4cc3nc2c1` was run?
The MIC was 1.5 µg/mL (≈ 4.54 µM).

`O=C(CCC1CCCCC1)NNC(=S)NC1CCCCC1` was tested. Which MIC did it give?
The MIC was 100 µg/mL (≈ 321 µM).

For `S=c1[nH]nc(CCC2CCCCC2)n1-c1ccc(Cl)cc1`, which MIC is on record?
Its MIC is 100 µg/mL (≈ 311 µM).

With `O=C(CCC1CCCCC1)NN=C1SCCS1` as the compound, how does the MIC read?
Its MIC is 100 µg/mL (≈ 367 µM).

`Cl.Cl.c1cc2nc(CCC3CCCCC3)[nH]c2cn1` was tested. Which MIC did it give?
The MIC was 25 µg/mL.

How did the MIC turn out when `O=C(CCC1CCCCC1)NNC(=S)Nc1ccc(Cl)cc1` was run?
The MIC was 50 µg/mL (≈ 147 µM).

For `S=c1[nH]nc(CCC2CCCCC2)n1C1CCCCC1`, which MIC is on record?
The MIC was 100 µg/mL (≈ 341 µM).

How did the MIC turn out when `c1cnc2[nH]c(CCC3CCCCC3)nc2c1` was run?
The MIC was 50 µg/mL (≈ 218 µM).

Which MIC does the source give for `NC(=O)c1cnccn1` [PYRAZINAMIDE] here?
Its MIC is 25 µg/mL (≈ 203 µM).
